High-throughput results (PubChem)
OX1R antag-1: antagonists of human orexin 1 receptor; O43613; CHO/OX1R cells, Fluo-8 calcium fluorescence, orexin A; inhibition, % at 5 µM; 0.43% of 330,000 active;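 active = inhibition above its plate's threshold, mean inhibition of all tested compounds on the plate plus 3 SD, cut at about 37% in these data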;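 also: 0% = orexin A challenge wells and 100% = SB-334867-A antagonist wells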
Target sequence (O43613 whole entry, looked up): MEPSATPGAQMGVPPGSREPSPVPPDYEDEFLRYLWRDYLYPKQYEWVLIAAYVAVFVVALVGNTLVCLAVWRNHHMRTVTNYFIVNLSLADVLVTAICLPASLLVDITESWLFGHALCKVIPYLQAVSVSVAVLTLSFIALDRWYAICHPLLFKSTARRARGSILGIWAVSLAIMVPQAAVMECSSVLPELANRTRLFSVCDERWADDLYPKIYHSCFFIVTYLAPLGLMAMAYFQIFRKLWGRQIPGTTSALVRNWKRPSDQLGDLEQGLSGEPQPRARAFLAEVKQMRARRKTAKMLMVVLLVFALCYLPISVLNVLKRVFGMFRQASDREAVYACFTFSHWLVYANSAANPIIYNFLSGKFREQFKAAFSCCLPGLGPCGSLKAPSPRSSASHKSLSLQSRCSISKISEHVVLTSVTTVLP
CHO-K1 Ca PAM: counter-screen for M1 PAMs: effect in parental CHO-K1 cells; ATP EC20, Fluo-8 calcium fluorescence; 0% at ATP EC20, 100% at ATP max; activation, % at 3 µM; 0.02% of 360,000 active; AID 602247;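 active = activation above the run cutoff, the mean activation of all test compounds plus 3 SD, cut at about 40% in these data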;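 also: peak over basal fluorescence ratio in a 140 s read after ATP addition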
OX1R antag-2: blocks the human orexin 1 receptor; O43613; 1.8% of 330,000 active; OX1R-expressing cells, FRET antagonist read-out; inhibition, % at 6.6 µM; in the data active = inhibition mostly above about 38%, no sharp cut-off; inactive = mostly below about 40%;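 also: 0% = agonist challenge alone and 100% = reference antagonist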
CHO parental Ca: signal in parental CHO cells, OX1R antagonist counter-screen. inhibition, % at 5.6 µM. 0.63% of 330,000 active. parental CHO-K1, ATP-induced calcium, Fluo-8 fluorescence. AID 463079;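 active = inhibition above that plate's mean sample inhibition plus 3 SD, cut at about 26% in these data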;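 also: 0% = ATP-challenged DMSO wells and 100% = DMSO wells without ATP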
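Assay system: parental CHO cells; Read-out basis: percent inhibition of ATP-evoked calcium rise, normalized to controls; Benchmarks: ATP and no-ATP DMSO wells; Compound dosing: single nominal dose of 5.6 µM per compound; Signal: Fluo-8 calcium dye fluorescence; Also added: ATP as calcium-mobilizing challenge; Repeats: singlicate.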
CHO-K1 Ca antag: counter-screen for M1 antagonists: effect in parental CHO-K1 cells | 0.6% of 360,000 active | inhibition, % at 3 µM | ATP-induced calcium, Fluo-8 fluorescence;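 active = inhibition above a per-plate cutoff, the plate's mean sample inhibition plus 3 SD, cut at about 24% in these data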;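 also: 0% = DMSO plus EC80 ATP and 100% = DMSO alone without ATP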
M1 ag parental: counter-screen for M1 agonists: effect in parental CHO-K1 cells; 0.48% of 360,000 active; Fluo-8 calcium fluorescence; scaled to maximal ATP response, vehicle zero; activation, % at 3 µM; in the data active = activation above about 15%;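 also: untransfected CHO-K1 host cells lacking M1 receptor as counterscreen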
* hit, by the source's call. Sampled rows, rich in hits. Any-hit rate of the full collection: about 2.9%.

Results for C[C@@]12C(=O)N(c3ccc(F)cc3)C(=O)N1[C@@H]1c3ccccc3OC[C@@H]1[C@H]2c1ccccc1 ?
OX1R antag-1: -30; CHO-K1 Ca PAM: -13; OX1R antag-2: 25; CHO parental Ca: -23; CHO-K1 Ca antag: -3; M1 ag parental: 0

Results for COc1ccc(C)cc1N=Nc1ccc(O)c2ncccc12 ?
CHO-K1 Ca PAM: 13; CHO-K1 Ca antag: 13; M1 ag parental: 4

Results for c1cc2[nH]snc2c2nc(C3CC3)nc12 ?
OX1R antag-1: -10; CHO-K1 Ca PAM: 10; OX1R antag-2: 46*; CHO parental Ca: -10; CHO-K1 Ca antag: -11; M1 ag parental: 0

Results for CC1(c2ccc(OC(F)F)cc2)NC(=O)N(CC(=O)Nc2cccc(F)c2)C1=O (centres undefined) ?
OX1R antag-1: 67*; CHO-K1 Ca PAM: -22; OX1R antag-2: 11; CHO parental Ca: 53*; CHO-K1 Ca antag: 44*; M1 ag parental: 32*

How did CC1(C(=O)NCc2ccccc2)CCC(=O)N1CCOc1ccccc1 (centres undefined) do in these assays?
CHO-K1 Ca PAM: -8; CHO-K1 Ca antag: 27*; M1 ag parental: 0

How did CCOC(=O)C1=C(C)NC(C)=C(C(=O)OCC)C1c1ccncc1 do in these assays?
CHO-K1 Ca PAM: 3; CHO-K1 Ca antag: -10; M1 ag parental: 0

What do the screens show for `CC(Oc1c(Cl)cccc1Cl)C1=NCCN1` (centres undefined)?
OX1R antag-1: -3; OX1R antag-2: 10; CHO parental Ca: -1

How did O=C(c1ccccc1)c1cc[n+]([O-])cc1 do in these assays?
OX1R antag-1: -14; CHO-K1 Ca PAM: 9; OX1R antag-2: 42*; CHO parental Ca: -3; CHO-K1 Ca antag: -1; M1 ag parental: 1

Results for O=S(CC(O)c1ccccc1)c1ccccc1 (centres undefined) ?
CHO-K1 Ca PAM: -1; CHO-K1 Ca antag: -3; M1 ag parental: 2

Results for CC12CCC(=O)N1C(C(=O)NNC(=O)COc1cccc(C(F)(F)F)c1)CS2 (centres undefined) ?
OX1R antag-1: -13; CHO-K1 Ca PAM: 18; OX1R antag-2: -38; CHO parental Ca: 3; CHO-K1 Ca antag: -4; M1 ag parental: 1

How did C=CCN1C=CC(=C/C=C(/C#N)C(=O)OCC)C=C1 do in these assays?
OX1R antag-1: 19; CHO-K1 Ca PAM: -7; OX1R antag-2: 60*; CHO parental Ca: 11; CHO-K1 Ca antag: 4; M1 ag parental: 9

How did O=C1Nc2ccccc2/C1=C/c1ccc([N+](=O)[O-])cc1 do in these assays?
OX1R antag-1: -11; CHO-K1 Ca PAM: -13; OX1R antag-2: 16; CHO parental Ca: 12; CHO-K1 Ca antag: 0; M1 ag parental: 2

Results for COc1ccccc1C1N(c2cc(Cl)ccc2OC)C(=O)C2CCCN21 (centres undefined) ?
OX1R antag-1: -17; CHO-K1 Ca PAM: -13; OX1R antag-2: 9; CHO parental Ca: -18; CHO-K1 Ca antag: 27*; M1 ag parental: 0

How did Cc1cc(NC(=O)C2CCCN(S(=O)(=O)c3c(C)noc3C)C2)no1 (centres undefined) do in these assays?
OX1R antag-1: -23; CHO-K1 Ca PAM: 9; OX1R antag-2: 19; CHO parental Ca: -4; CHO-K1 Ca antag: 1; M1 ag parental: 0

Results for CC(OC(=O)CNC(=O)c1ccc(Cl)cc1)C(=O)NC1CCCCC1C (centres undefined) ?
OX1R antag-1: -16; CHO-K1 Ca PAM: -22; OX1R antag-2: 25; CHO parental Ca: -6; CHO-K1 Ca antag: 25*; M1 ag parental: 0

Results for O=C(NC(=S)Nc1ccccn1)c1ccc([N+](=O)[O-])cc1 ?
OX1R antag-1: 2; CHO-K1 Ca PAM: -1; OX1R antag-2: 27; CHO parental Ca: -7; CHO-K1 Ca antag: 0; M1 ag parental: 0

How did O=C(Nc1ncc([N+](=O)[O-])s1)c1cccs1 do in these assays?
OX1R antag-1: 7; CHO-K1 Ca PAM: 4; OX1R antag-2: 75*; CHO parental Ca: 2; CHO-K1 Ca antag: 12; M1 ag parental: 9

What do the screens show for `COC(=O)c1ccccc1NC(=O)c1ccccc1SC`?
OX1R antag-1: -20; CHO-K1 Ca PAM: -3; OX1R antag-2: 15; CHO parental Ca: -35; CHO-K1 Ca antag: 11; M1 ag parental: 0
